These results are taken from the array DNA melting data of Ke et al. (doi:10.1101/2024.01.08.574731).

Data set [1] is described as follows: melting temperature; fluorescence melt of hairpins on a sequencing array, two-state fit, raised by 9.35 °C to match UV melts. The settings on record: sodium 0.088 M. The method, boiled down:
(§1)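 Library hairpins on a sequenced MiSeq flow cell carried annealed Cy3 and quencher oligos, and their Cy3 fluorescence was imaged in 50 mM Na-HEPES pH 8.0 with 25 mM NaCl, in 2.5 °C steps up to 60 °C. Signals were normalised to Cy3 before quenching and to control constructs. Melting temperature and folding enthalpy were obtained from bootstrapped two-state fits, combined by inverse-variance weighting across four replicates, and the fitted temperatures were then raised by 9.35 °C to match UV melts.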

Data set [2] in a line: folding enthalpy; higher = less favourable; fluorescence melt of hairpins on a sequencing array, two-state fit. Conditions: sodium 0.088 M. The method, boiled down: as §1

For GGAGAATCGAAAGATTCC (((..(((....)))))), in data set [1], the Tm is 38.1 °C. In addition, the folding enthalpy in data set [2] is -15.8 kcal/mol.
In the same order, the values of GGAGACCGAAAGGTTCC (((.(((....)))))) are 48 °C and -22.5 kcal/mol.
The matching figures for GGAGACGAAAGTCATCC ((((((....))).))): 45.5 °C and -17.3 kcal/mol.
The matching figures for GGAGACGAAAGTCGCTCC ((((((....)))..))): 42.4 °C and -13 kcal/mol.
For the sequence GGAGACGAAAGTCGGTCC ((((((....)))..))), in data set [1], the Tm turned out to be 39.8 °C. For the same sequence, the folding enthalpy in data set [2] was -12.3 kcal/mol.
In the case of GGAGAGAAATCTCC (((((....))))), the Tm in data set [1] was determined as 45.1 °C. For the same sequence, the folding enthalpy in data set [2] was -18.4 kcal/mol.
Regarding GGAGATGGAAACATCTCC (((((((....))))))), in data set [1], the Tm was 65 °C. The folding enthalpy in data set [2] is -38 kcal/mol.
The matching figures for GGAGCAGGAAACCACTCC ((((..(....)..)))): 27.1 °C and -11.5 kcal/mol.
The matching figures for GGAGCAGGAAACTACTCC ((((.((....)).)))): 41.1 °C and -27.4 kcal/mol.
In the same order, the values of GGAGCAGGAAACTGCCCC ((.((((....)))).)) are 49.7 °C and -17.4 kcal/mol.
Regarding GGAGCCGAAAGGCATCC ((((((....))).))), the Tm in data set [1] came to 53.8 °C. In data set [2], the folding enthalpy was -14.2 kcal/mol.
The matching figures for GGAGCCGAAAGGCATTCC ((((((....)))..))): 33.1 °C and -10.3 kcal/mol.
Regarding GGAGCCGAAAGGCGTCC ((((((....))).))), the Tm in data set [1] is 53.4 °C. Besides, the folding enthalpy in data set [2] was -9.6 kcal/mol.
The matching figures for GGAGCCGAAAGGCTATCC ((((((....)))..))): 38.2 °C and -8.64 kcal/mol.
The matching figures for GGAGCCGAAAGGCTCTCC ((((((....)))..))): 56.5 °C and -7.29 kcal/mol.
The matching figures for GGAGCCGAAAGGCTGTCC ((((((....)))..))): 41 °C and -8.93 kcal/mol.
As to GGAGCCGAAAGGCTTCC ((((((....))).))), the Tm in data set [1] amounted to 60.3 °C. In addition, the folding enthalpy in data set [2] was -14.6 kcal/mol.
In the same order, the values of GGAGCCGGAAACAGCTCC (((((.(....).))))) are 51.3 °C and -27.7 kcal/mol.
The matching figures for GGAGCCGGAAACGGCTTC (.(((((....))))).): 60.8 °C and -15 kcal/mol.
The matching figures for GGAGCCGGAAACGGTTCC (((.(((....))).))): 58.5 °C and -45.1 kcal/mol.
With GGAGCCTCGAAAGAGTCC (((..(((....)))))), the Tm in data set [1] stood at 25.9 °C. The folding enthalpy in data set [2] was -9.23 kcal/mol.
The matching figures for GGAGCGCGAAAGCGTCC (((.(((....)))))): 52.1 °C and -13.9 kcal/mol.
For the sequence GGAGCGGCGAAAGCCTCC (((..(((....)))))), the Tm in data set [1] was 39.5 °C. Besides, the folding enthalpy in data set [2] is -13.8 kcal/mol.
In the same order, the values of GGAGCTGCGAAAGCATCC (((..(((....)))))) are 32.4 °C and -9.48 kcal/mol.
In the same order, the values of GGAGCTGGAAACAGCCCC ((.((((....)))).)) are 54.3 °C and -24.2 kcal/mol.
The matching figures for GGAGCTGGAAACAGTTCC (((.(((....))).))): 50 °C and -37 kcal/mol.
On to GGAGGAGGAAACTTCTCC ((((.((....)).)))), for which the Tm in data set [1] amounted to 45.2 °C. The folding enthalpy in data set [2] is -35.9 kcal/mol.
The matching figures for GGAGGCGAAAGCCAATCC ((((((....)))..))): 33.6 °C and -10.4 kcal/mol.
Take GGAGGCGGAAACGCCTTC (.(((((....))))).): in data set [1], the Tm turned out to be 57.5 °C. For the same sequence, the folding enthalpy in data set [2] was -14.9 kcal/mol.
In the same order, the values of GGAGGCGGAAACGTCTCC ((((.((....)).)))) are 58.9 °C and -49.2 kcal/mol.
As to GGAGGGCGAAAGCCATCC (((.(((....))).))), in data set [1], the Tm was found to be 66.3 °C. Further, the folding enthalpy in data set [2] is -33.8 kcal/mol.
In the same order, the values of GGAGGGTCGAAAGACTCC (((..(((....)))))) are 39.5 °C and -14.3 kcal/mol.
Consider GGAGGTCGAAAGACGTCC (((.(((....))).))), for which, in data set [1], the Tm was 57.8 °C. Further, the folding enthalpy in data set [2] was -37.7 kcal/mol.
The matching figures for GGAGGTGGAAACACCCCC ((.((((....)))).)): 49.1 °C and -18.7 kcal/mol.
The matching figures for GGAGGTGGAAACACCTCC (((((((....))))))): 68.6 °C and -40.8 kcal/mol.
In the same order, the values of GGAGGTGGAAACGCCTCC (((((.(....).))))) are 57.2 °C and -50 kcal/mol.
With GGAGGTGGAAACGCCTTC (.(((.(....).))).), the Tm in data set [1] came to 48.5 °C. For the same sequence, the folding enthalpy in data set [2] was -26.2 kcal/mol.
In the same order, the values of GGAGTAGGAAACTGCTCC ((((.((....)).)))) are 51.4 °C and -28.5 kcal/mol.
In the same order, the values of GGAGTCCGAAAGGAGTCC (((.(((....))).))) are 63.3 °C and -44.2 kcal/mol.
In the same order, the values of GGAGTCGGAAACGACTTC (.(((((....))))).) are 55.5 °C and -25.6 kcal/mol.
Turning to GGAGTCGGAAACGGCTTC (.((.((....)).)).), in data set [1], the Tm was 44.3 °C. Further, the folding enthalpy in data set [2] was -21.7 kcal/mol.
The matching figures for GGAGTCGGAAACGGTTCC (((..((....))..))): 34.6 °C and -27.1 kcal/mol.
The matching figures for GGAGTGACGAAAGTCTCC (((..(((....)))))): 38.8 °C and -18 kcal/mol.
The matching figures for GGAGTGGCGAAAGCCTCC (((..(((....)))))): 44 °C and -15 kcal/mol.
With GGAGTGGGAAACCACCCC ((.((((....)))).)), the Tm in data set [1] was 47.1 °C. For the same sequence, in data set [2], the folding enthalpy is -21.5 kcal/mol.
The matching figures for GGAGTGGGAAACCACTCC (((((((....))))))): 68.2 °C and -38.6 kcal/mol.
In the same order, the values of GGAGTTGGAAACAGTTCC (((..((....))..))) are 35 °C and -13.4 kcal/mol.
With GGATAAACGAAAGTTTCC (((..(((....)))))), the Tm in data set [1] was found to be 27.7 °C. The folding enthalpy in data set [2] is -17.1 kcal/mol.
The matching figures for GGATAACGAAAGTTCTCC (((.(((....))).))): 41.3 °C and -32.7 kcal/mol.
On to GGATACACGAAAGTGTCC (((..(((....)))))), for which the Tm in data set [1] is 35.9 °C. The folding enthalpy in data set [2] was -12 kcal/mol.
In the case of GGATACCCGAAAGGGTCC (((..(((....)))))), in data set [1], the Tm came out at 31.9 °C. In data set [2], the folding enthalpy is -10.4 kcal/mol.
Regarding GGATACCGAAAGGTCTCC (((.(((....))).))), the Tm in data set [1] amounted to 47.6 °C. Further, the folding enthalpy in data set [2] is -25.3 kcal/mol.
As to GGATACGAAAGTAGATCC ((((((....)))..))), the Tm in data set [1] was 34.7 °C. Besides, the folding enthalpy in data set [2] was -17.9 kcal/mol.
For the sequence GGATACGAAAGTAGCTCC ((((((....)))..))), the Tm in data set [1] is 37.1 °C. Further, the folding enthalpy in data set [2] was -12.7 kcal/mol.
The matching figures for GGATACGAAAGTATTCC ((((((....))).))): 42.9 °C and -22.8 kcal/mol.
In the same order, the values of GGATAGCGAAAGCTGTCC (((.(((....))).))) are 59.3 °C and -42.1 kcal/mol.
In the same order, the values of GGATAGGAAACTATCC ((((((....)))))) are 51.4 °C and -30.5 kcal/mol.
In the case of GGATAGGCGAAAGCCTCC (((..(((....)))))), in data set [1], the Tm turned out to be 36.6 °C. The folding enthalpy in data set [2] was -10.2 kcal/mol.
With GGATAGGGAAACCTATCC (((((((....))))))), in data set [1], the Tm was determined as 56.8 °C. Moreover, the folding enthalpy in data set [2] was -47.9 kcal/mol.
In the same order, the values of GGATATACGAAAGTATCC (((..(((....)))))) are 36 °C and -16.9 kcal/mol.
On to GGATATGCGAAAGCATCC (((..(((....)))))), for which, in data set [1], the Tm came to 36.5 °C. Moreover, the folding enthalpy in data set [2] was -12.2 kcal/mol.
In the same order, the values of GGATATGGAAACGTATCC (((((.(....).))))) are 43.4 °C and -35.5 kcal/mol.
In the same order, the values of GGATCAGAAATGATCC ((((((....)))))) are 55.3 °C and -36 kcal/mol.
In the same order, the values of GGATCAGGAAACTGATTC (.(((((....))))).) are 44.4 °C and -31.1 kcal/mol.
For GGATCCCGAAAGGGGTCC (((.(((....))).))), the Tm in data set [1] is 65.8 °C. In addition, the folding enthalpy in data set [2] is -39.3 kcal/mol.
The matching figures for GGATCCGAAAGGACTCC ((((((....))).))): 47.4 °C and -23.9 kcal/mol.
The matching figures for GGATCCGGAAACGGACCC ((.((((....)))).)): 50.4 °C and -21.2 kcal/mol.
In the same order, the values of GGATCGCGAAAGCGTTCC (((.(((....))).))) are 57.8 °C and -27.7 kcal/mol.
GGATCGGGAAACCGGTCC (((.(((....))).))): the Tm in data set [1] came out at 56.1 °C. The folding enthalpy in data set [2] was -50.4 kcal/mol.
The matching figures for GGATCTGAAAAGATCC ((((((....)))))): 58.3 °C and -37 kcal/mol.
In the same order, the values of GGATCTGGAAACAGGTCC (((.(((....))).))) are 50.6 °C and -31.5 kcal/mol.
The matching figures for GGATGAGGAAACTCGTTC (.(.(((....))).).): 28.3 °C and -15.8 kcal/mol.
Take GGATGAGGAAACTTATCC ((((.((....)).)))): the Tm in data set [1] came out at 38.6 °C. Also, the folding enthalpy in data set [2] was -33.4 kcal/mol.
